From ChEMBL document CHEMBL4513216, “Probing the Open Global Health Chemical Diversity Library for Multistage-Active Starting Points for Next-Generation Antimalarials” (ACS Infect Dis, 2020)

Assay: Toxicity liver stage against HepG2, at 10uM
Format: cell-based
Parameters: test concentration 10 uM, cell line HepG2-A16-CD81EGFP
Details: human, HepG2-A16-CD81EGFP cells; read-out: INHIBITION
Outline: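 Uninfected HepG2-A16-CD81EGFP cells, 3 × 10^3 per well, 1536-well, plated on prespotted compound at 10 μM final, parasite-free screening media added to match infected plates; puromycin 10 μM positive, DMSO 0.5% negative; run in parallel with 48 h PbLuc assay at 37 °C, 5% CO2; viability by CellTiter-Glo luminescence, normalized to controls.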

| Compound | cytotoxicity at 10 µM |
| --- | --- |
| Cc1nc(C)n(CC2CN(CC(=O)Nc3ccncc3)CCO2)n1 (configuration not stated) | -0.654% |
| Cc1ccc(NC2CCN(C(=O)c3ccc(C#N)cc3)CC2)nn1 | -4.28% |
| COc1ccc(C)cc1CN1CCN(Cc2nccn2C)C(C)C1 (configuration not stated) | 1.43% |
| Cc1cc(C)n(CC2CCCN2CC(=O)Nc2cc(C(C)C)no2)n1 (configuration not stated) | 0.407% |
| COCCN1CCC(CNC(=O)C2(c3cccc(Cl)c3)CC2)C1 (configuration not stated) | -6.63% |
| Cc1cc2n(n1)CC(CNC1CCN(Cc3ccccn3)CC1)CN2 (configuration not stated) | 3.67% |
| O=C(NS(=O)(=O)c1cccc(C(F)(F)F)c1)c1cscn1 | 1.67% |
| Cn1cc(CCCNS(=O)(=O)N2CCCC2c2ccco2)cn1 (configuration not stated) | 9.38% |
| CC(C)(C)n1ncc(NCC(O)c2ccccc2)c(Cl)c1=O (configuration not stated) | 46.6% |
| CC(=O)N1CCC(c2cncc(N3CCOCC3)n2)CC1 | 3.66% |
| CCCN(CC(=O)NC)C(=O)c1ccc(-c2ccsc2)nc1C | -14.3% |
| CC(C(=O)N1CCCCCC1)N1CCN(c2nccs2)CC1 (configuration not stated) | 11.7% |
| Cc1cccc(C(C(=O)N(C)Cc2cc(C)no2)N(C)C)c1 (configuration not stated) | 4.94% |
| COc1ccc2c(CN3CCN(Cc4cccc(F)c4)CC3)n[nH]c2c1 | -1.86% |
| CC(Cn1ccnc1)NS(=O)(=O)Cc1ccc(F)cc1 (configuration not stated) | 5.36% |
| CN(C)CC1(O)CCN(C(=O)Cc2ccc3c(c2)CCC3)C1 (configuration not stated) | -7.84% |
| Cc1n[nH]c2c1C(c1ccc3c(c1)OCCO3)SCC(=O)N2 (configuration not stated) | -0.37% |
| CC(=O)N1[C@H](Cn2cncn2)C[C@@H]2CN(CC3CC3)CC[C@@H]21 | -3.64% |
| CCN(Cc1ccncc1)Cc1c[nH]nc1-c1ccc(F)cc1 | -5.83% |
| CCCc1noc(CN2CCN(CCO)CC2)n1 | -12.1% |
| CCNC(=O)c1nnn(Cc2ccccc2)c1OC | 4.62% |

| Compound | cytotoxicity at 10 µM |
| --- | --- |
| N#Cc1cnc2ccccc2c1N1CCN(CCC(=O)O)CC1 | -1.28% |
| COc1cccc(CCC2CCCN(C(C)=O)C2)c1 (configuration not stated) | -15.9% |
| CCc1nc(CN(C)C2CCCN(c3cccnn3)C2)no1 (configuration not stated) | -5.87% |
| Cc1cnn(CC2CCCCN2C(=O)c2cnc3n[nH]c(C)c3c2)c1 (configuration not stated) | -26.2% |
| O=C(Nc1ccc(F)c(Cl)c1)N1CCCN([C@H]2COC[C@@H]2O)CC1 | -40.7% |
| Cc1cccc2c1nc(COCC(=O)O)n2-c1ccc(N)nc1 | 1.77% |
| COc1ccc(NC(=O)N2CCC(CSC)C2)cc1C (configuration not stated) | 3.36% |
| Cn1cnnc1CC1CCN(Cc2nn(C)c3cccc(Cl)c23)CC1 | -1.62% |
| CS(=O)(=O)N1CCC(c2nc3ccc(-c4cccc(F)c4)cn3n2)CC1 | 22.6% |
| COc1ccc([C@@H]2CN(Cc3cccnc3N)C[C@H]2N(C)C)cc1 | 1.54% |
| CC(=O)c1cccc(OCCCC(=O)N(C)C2CCN(C)CC2)c1 | 3.07% |
| NC(=O)c1ccc(OCC(=O)N2CCCC2c2ccc[nH]2)cc1 (configuration not stated) | -5.82% |
| O=C(CCCNc1ncccn1)Nc1ccc(Cn2cncn2)cc1 | 0.55% |
| CN1CCCCC1C(=O)N1CCN(c2ccccc2C#N)CC1 (configuration not stated) | -6.85% |
| CCC/C=C/c1ccc(CN2CCN(C)CC2)cn1 | -8.61% |
| COc1ccc2cc(C(=O)N3CC[C@H](CO)[C@H](O)C3)n(C)c2c1 | -7.03% |
| COCC(=O)N(Cc1cccnc1)CC1CCCN(C2CCCCC2)C1 (configuration not stated) | 1.72% |
| NC(=O)c1cc(NC(=O)N2CCOCC2)ccc1F | -48.8% |
| NCCc1cc(N2CCOCC2)nc(NC2CC2)n1 | 0.881% |
| Cc1nc(CN2C[C@@H]3CN(C(=O)C4CC4)C[C@@H]3C2=O)cs1 | 4.19% |
| O=C(c1csc(-c2ncccn2)n1)N1CCN2CCCCC2C1 (configuration not stated) | 4.55% |

| Compound | cytotoxicity at 10 µM |
| --- | --- |
| c1ncn(CC2CN(CC3CCCCC3)CCO2)n1 (configuration not stated) | -14.8% |
| Cc1ccccc1OCC(=O)NCC(c1ccc(N(C)C)cc1)N(C)C (configuration not stated) | -30.2% |
| CN1CCN(S(=O)(=O)C2CC2)Cc2cccnc21 | -108% |
| CC(OCC(F)(F)F)C(=O)Nc1ccc(-n2cncn2)nc1 (configuration not stated) | 3.44% |
| COc1ccc(C)cc1C(C)NCc1cccn1C (configuration not stated) | -5.89% |
| Cc1cc(O)cc(=O)n1CCCC(=O)Nc1n[nH]c2cccc(F)c12 | -8.85% |
| CN(Cc1cnccn1)C(=O)Nc1cc(F)cc(N2CCCC2)c1 | 1.8% |
| CN(C)[C@H]1CCCCN(C(=O)CCc2csc(N)n2)C1 | -7.59% |
| Cc1ccc(-c2nc(CNC(C)Cn3cccn3)cs2)o1 (configuration not stated) | -7.82% |
| Cc1ccc(N2CCC3(CCCN(C(=O)c4cccnc4)C3)C2)nn1 (configuration not stated) | 2.21% |
| Cc1cccc(C2(C(=O)NCC(C)CN3CCCC3=O)CC2)c1 (configuration not stated) | -0.89% |
| COc1ccnc(N2CCN(CC(=O)N3CCOC(C)C3)CC2)n1 (configuration not stated) | -5.4% |
| CC1(NC(=O)Cc2cccs2)CCS(=O)(=O)C1 (configuration not stated) | 8.39% |
| CCOc1cccc(CNC(=O)CN2CCC3(CCOC3)C2)c1 (configuration not stated) | -42.1% |
| CC(C)c1ccc(CN2CCN(C(=O)c3cc(C4CC4)[nH]n3)CC2)cc1 | 39.7% |
| CC(C)(C(=O)NCCCC(N)=O)c1cccc(Br)c1 | 4.23% |
| O=C(CSc1nncs1)N1CCN(Cc2ccc(Cl)cc2)CC1 | 21.9% |
| CC(C)c1n[nH]c(C(=O)Nc2ccccn2)c1Br | -31.7% |
| O=C(NCc1ccccn1)[C@H]1COC[C@H]2CN(C3CCCC3)C[C@H]21 | -73.6% |
| COc1ccc(C)cc1C1(CNc2cncc(Cl)n2)CCOCC1 | 7.07% |
| CCc1nc2c(s1)C(N(C)C(=O)c1csnn1)CCC2 (configuration not stated) | -3.71% |

| Compound | cytotoxicity at 10 µM |
| --- | --- |
| COCCN1CCN(C=C2NN=C(c3occc3C)O2)CC1 | -49.4% |
| Cc1ccc(CN2CCO[C@H]3[C@@H](OCc4cccnc4)CC[C@@H]32)o1 | -0.58% |
| c1cncc(O[C@H]2COCCN(Cc3c[nH]c4ccccc34)C2)c1 | 0.208% |
| Cn1cccc1-c1cc(C(=O)NCCc2nnc(N)s2)[nH]n1 | -7.22% |
| COCCn1ccc(NC(=O)Nc2ccc(C(N)=O)c(F)c2)n1 | 2.63% |
| CN(C)S(=O)(=O)N1CCCC(c2cccc(Cc3ccc(Cl)cc3)n2)C1 (configuration not stated) | 56% |
| CC(O)CN1CCN(Cc2cccc(C#N)c2)CC1 (configuration not stated) | 9.56% |
| Cc1cc(NC(=O)NCCc2cccnc2)n(C)n1 | -3.86% |
| OCc1ccc(CN2CCC(n3cc(-c4ccc(F)cc4)nn3)CC2)o1 | 5.54% |
| O=C(c1cccnc1N1CCCCC1)N1CCCC(n2ccnc2)C1 (configuration not stated) | -14.4% |
| CC(C)[C@@H]1CN(Cc2c[nH]nc2-c2ccc(F)cc2)C[C@H]1NS(C)(=O)=O | -0.882% |
| Cc1nnc(SCC(=O)NCc2ccc3c(c2)CCC(=O)N3)n1C | 9.73% |
| CCc1nc2c(NCC3COc4cc(OC)ccc4C3)ncnc2o1 (configuration not stated) | 40.9% |
| CCc1nc2c(c(C)c(C)n2Cc2cccnc2)c(N)c1C | 6.7% |
| CC(C)c1nc(C2CCCN(C(=O)CCCn3cncn3)C2)no1 (configuration not stated) | -3.29% |
| O=C(c1ccco1)N1CCO[C@@H]2CN(c3ccccn3)CC[C@@H]2C1 | 9.43% |
| O=C(NCC1(CO)CC1)c1ccccc1Br | -0.734% |
| Cc1cccc2[nH]c(C3CCN(C(=O)c4ccc[nH]4)CC3)nc12 | 6.01% |
| Cc1csc2ncc(-c3ccnc(N4CCCC[C@@H]4CO)n3)c(=O)n12 | 9.12% |
